In the M2OR odorant receptor database:

How the values were obtained:
Conditions in all cases: stereoisomer not certain
[1] = biological target: T1, OR10G2 (Homo sapiens) (UniProt Q8NGC3)
T1 sequence (whole entry): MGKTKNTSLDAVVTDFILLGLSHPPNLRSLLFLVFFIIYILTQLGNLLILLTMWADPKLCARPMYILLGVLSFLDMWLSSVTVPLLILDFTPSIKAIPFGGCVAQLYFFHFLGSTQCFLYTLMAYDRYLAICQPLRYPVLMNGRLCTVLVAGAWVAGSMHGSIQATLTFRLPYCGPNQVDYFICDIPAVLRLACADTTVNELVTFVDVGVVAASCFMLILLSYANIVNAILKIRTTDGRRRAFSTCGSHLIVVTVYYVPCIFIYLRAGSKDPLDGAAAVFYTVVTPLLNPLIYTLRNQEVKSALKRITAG
Method in brief: (§1)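 Each entry records the cell line, G-protein, co-transfected protein and tags used. Methods varied with the source, often transient luciferase assays in mammalian cell lines. A receptor–molecule pair is called responsive (active) if the original authors judged its signal statistically different from baseline and non-responsive (inactive) otherwise.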

[2] = biological target: T2, OR10G3 (Homo sapiens) (UniProt Q8NGC4)
T2 sequence (whole entry): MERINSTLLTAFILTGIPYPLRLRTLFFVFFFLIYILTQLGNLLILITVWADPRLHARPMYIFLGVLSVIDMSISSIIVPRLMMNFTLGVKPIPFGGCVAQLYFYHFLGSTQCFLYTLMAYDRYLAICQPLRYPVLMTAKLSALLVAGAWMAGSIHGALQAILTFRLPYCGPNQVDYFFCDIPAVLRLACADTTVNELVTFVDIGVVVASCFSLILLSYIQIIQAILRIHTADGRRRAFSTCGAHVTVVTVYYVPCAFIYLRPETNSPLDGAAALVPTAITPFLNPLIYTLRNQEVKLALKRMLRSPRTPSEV
Method in brief: as §1

[3] = biological target: T3, OR10G4 (Homo sapiens) (UniProt Q8NGN3)
T3 sequence (whole entry): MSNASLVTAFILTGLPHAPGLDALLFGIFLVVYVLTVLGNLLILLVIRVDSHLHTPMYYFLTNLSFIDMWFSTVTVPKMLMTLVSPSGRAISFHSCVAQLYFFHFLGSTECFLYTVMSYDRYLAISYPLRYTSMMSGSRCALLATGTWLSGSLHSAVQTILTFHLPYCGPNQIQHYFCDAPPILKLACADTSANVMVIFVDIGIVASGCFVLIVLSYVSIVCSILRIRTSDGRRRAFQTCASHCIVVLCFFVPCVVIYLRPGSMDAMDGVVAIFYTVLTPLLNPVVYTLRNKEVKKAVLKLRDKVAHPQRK
Method in brief: as §1

[4] = biological target: T4, OR10G6 (Homo sapiens) (UniProt Q8NH81)
T4 sequence (whole entry): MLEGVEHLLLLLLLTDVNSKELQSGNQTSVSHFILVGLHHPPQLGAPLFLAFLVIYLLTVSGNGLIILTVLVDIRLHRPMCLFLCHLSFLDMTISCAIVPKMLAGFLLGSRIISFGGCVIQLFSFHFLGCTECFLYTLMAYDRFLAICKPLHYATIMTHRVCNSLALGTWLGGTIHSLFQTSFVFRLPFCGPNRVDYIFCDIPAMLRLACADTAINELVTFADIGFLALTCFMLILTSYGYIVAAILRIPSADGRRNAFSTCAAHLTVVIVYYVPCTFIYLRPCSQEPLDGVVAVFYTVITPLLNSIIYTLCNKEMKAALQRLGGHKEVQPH
Method in brief: as §1

[5] = biological target: T5, OR10G7 (Homo sapiens) (UniProt Q8NGN6)
T5 sequence (whole entry): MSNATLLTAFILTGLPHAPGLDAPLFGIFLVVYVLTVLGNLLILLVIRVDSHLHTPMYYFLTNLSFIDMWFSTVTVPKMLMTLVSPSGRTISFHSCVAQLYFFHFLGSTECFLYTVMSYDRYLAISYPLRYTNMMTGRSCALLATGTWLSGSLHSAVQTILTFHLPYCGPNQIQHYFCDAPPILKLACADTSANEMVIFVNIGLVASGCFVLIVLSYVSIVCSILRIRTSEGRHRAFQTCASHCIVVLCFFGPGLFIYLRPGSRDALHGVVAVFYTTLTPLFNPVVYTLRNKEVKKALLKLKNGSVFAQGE
Method in brief: as §1

[6] = biological target: T6, OR10G8 (Homo sapiens) (UniProt Q8NGN5)
T6 sequence (whole entry): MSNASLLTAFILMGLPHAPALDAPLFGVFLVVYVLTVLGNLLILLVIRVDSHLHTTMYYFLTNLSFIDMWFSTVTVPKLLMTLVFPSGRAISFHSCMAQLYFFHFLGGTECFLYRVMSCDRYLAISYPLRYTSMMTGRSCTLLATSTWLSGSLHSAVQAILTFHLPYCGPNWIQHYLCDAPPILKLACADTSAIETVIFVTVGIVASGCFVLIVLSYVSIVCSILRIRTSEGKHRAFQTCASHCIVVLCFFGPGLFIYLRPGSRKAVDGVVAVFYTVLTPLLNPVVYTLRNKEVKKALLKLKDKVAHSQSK
Method in brief: as §1

[7] = biological target: T7, OR10G9 (Homo sapiens) (UniProt Q8NGN4)
T7 sequence (whole entry): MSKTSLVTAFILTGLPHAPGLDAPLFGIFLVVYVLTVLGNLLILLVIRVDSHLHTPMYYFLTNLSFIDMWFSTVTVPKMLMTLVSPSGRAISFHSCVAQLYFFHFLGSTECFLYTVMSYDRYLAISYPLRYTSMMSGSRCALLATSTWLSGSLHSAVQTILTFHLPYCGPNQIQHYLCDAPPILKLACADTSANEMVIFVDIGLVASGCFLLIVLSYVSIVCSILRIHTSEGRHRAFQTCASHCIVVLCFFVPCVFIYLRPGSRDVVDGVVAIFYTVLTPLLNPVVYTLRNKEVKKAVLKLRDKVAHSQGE
Method in brief: as §1

[8] = biological target: T8, OR10H1 (Homo sapiens) (UniProt Q9Y4A9)
T8 sequence (whole entry): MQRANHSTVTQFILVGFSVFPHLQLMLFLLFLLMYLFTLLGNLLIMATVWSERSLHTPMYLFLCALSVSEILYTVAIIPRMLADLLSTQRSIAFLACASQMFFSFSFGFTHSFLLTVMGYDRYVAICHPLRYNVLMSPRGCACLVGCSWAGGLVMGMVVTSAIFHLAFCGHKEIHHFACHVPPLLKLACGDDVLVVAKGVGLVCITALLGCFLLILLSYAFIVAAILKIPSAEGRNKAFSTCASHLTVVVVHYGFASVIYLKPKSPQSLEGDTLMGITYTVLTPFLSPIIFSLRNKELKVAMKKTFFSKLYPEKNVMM
Method in brief: as §1

[9] = biological target: T9, OR10H2 (Homo sapiens) (UniProt O60403)
T9 sequence (whole entry): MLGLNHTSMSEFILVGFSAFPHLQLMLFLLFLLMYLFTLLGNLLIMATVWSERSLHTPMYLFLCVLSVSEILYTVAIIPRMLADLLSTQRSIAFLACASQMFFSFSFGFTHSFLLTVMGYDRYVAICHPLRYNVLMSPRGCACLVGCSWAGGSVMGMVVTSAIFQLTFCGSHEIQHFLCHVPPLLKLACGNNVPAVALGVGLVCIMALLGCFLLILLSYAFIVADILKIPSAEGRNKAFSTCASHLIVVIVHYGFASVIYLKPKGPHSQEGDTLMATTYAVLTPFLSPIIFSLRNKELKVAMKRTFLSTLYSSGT
Method in brief: as §1

[10] = biological target: T10, OR10H3 (Homo sapiens) (UniProt O60404)
T10 sequence (whole entry): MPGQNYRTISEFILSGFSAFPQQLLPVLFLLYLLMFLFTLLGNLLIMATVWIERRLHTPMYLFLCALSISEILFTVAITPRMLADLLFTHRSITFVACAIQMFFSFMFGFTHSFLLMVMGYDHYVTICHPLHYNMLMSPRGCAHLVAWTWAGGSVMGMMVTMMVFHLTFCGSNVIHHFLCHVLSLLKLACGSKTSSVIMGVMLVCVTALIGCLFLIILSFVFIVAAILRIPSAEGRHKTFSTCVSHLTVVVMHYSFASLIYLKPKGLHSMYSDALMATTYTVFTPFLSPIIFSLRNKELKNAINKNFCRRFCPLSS
Method in brief: as §1

[11] = biological target: T11, OR10H4 (Homo sapiens) (UniProt Q8NGA5)
T11 sequence (whole entry): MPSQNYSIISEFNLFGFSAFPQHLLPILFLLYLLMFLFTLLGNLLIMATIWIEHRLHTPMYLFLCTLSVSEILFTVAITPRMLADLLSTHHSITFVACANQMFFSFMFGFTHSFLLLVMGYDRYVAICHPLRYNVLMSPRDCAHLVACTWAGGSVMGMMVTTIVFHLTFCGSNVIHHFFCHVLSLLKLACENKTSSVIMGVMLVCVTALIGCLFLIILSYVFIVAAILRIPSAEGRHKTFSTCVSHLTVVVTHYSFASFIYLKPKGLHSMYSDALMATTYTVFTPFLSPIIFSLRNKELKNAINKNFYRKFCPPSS
Method in brief: as §1

[12] = biological target: T12, OR10H5 (Homo sapiens) (UniProt Q8NGA6)
T12 sequence (whole entry): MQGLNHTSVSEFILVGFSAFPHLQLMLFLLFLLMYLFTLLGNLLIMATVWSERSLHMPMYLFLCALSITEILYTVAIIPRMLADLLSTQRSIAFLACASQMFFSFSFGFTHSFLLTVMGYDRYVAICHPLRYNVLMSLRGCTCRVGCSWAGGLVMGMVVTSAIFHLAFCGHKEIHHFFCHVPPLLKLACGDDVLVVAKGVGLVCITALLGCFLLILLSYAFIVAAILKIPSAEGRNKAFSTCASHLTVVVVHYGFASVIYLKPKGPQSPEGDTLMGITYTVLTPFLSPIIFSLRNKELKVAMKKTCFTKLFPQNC
Method in brief: as §1

[13] = biological target: T13, OR10J1 (Homo sapiens) (UniProt P30954)
T13 sequence (whole entry): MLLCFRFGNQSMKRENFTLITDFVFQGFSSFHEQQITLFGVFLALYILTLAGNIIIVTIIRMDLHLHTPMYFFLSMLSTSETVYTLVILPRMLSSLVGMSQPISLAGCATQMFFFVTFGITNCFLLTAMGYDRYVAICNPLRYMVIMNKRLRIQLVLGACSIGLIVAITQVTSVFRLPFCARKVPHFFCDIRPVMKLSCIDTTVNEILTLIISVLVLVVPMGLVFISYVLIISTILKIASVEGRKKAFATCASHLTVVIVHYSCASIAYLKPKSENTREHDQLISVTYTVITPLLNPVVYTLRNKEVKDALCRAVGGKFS
Method in brief: as §1

[14] = biological target: T14, OR10J3 (Homo sapiens) (UniProt Q5JRS4)
T14 sequence (whole entry): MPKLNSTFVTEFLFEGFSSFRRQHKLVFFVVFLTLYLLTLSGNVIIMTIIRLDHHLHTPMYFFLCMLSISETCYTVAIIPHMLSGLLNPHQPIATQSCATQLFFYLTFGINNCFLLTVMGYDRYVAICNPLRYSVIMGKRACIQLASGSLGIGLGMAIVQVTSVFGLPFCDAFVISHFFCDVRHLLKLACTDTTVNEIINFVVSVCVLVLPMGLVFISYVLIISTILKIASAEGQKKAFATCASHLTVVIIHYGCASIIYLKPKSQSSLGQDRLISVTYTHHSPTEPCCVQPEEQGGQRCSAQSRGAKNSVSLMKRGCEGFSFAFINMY
Method in brief: as §1

[15] = biological target: T15, OR10J5 (Homo sapiens) (UniProt Q8NHC4)
T15 sequence (whole entry): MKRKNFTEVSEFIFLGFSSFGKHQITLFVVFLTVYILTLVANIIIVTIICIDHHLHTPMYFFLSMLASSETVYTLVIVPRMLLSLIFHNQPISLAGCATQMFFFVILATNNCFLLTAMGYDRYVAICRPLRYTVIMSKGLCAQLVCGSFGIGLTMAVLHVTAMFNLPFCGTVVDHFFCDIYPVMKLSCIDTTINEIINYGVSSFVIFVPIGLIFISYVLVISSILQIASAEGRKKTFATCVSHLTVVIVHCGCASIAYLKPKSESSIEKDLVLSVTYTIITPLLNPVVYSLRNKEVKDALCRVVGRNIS
Method in brief: as §1

[16] = biological target: T16, OR10K1 (Homo sapiens) (UniProt Q8NGX5)
T16 sequence (whole entry): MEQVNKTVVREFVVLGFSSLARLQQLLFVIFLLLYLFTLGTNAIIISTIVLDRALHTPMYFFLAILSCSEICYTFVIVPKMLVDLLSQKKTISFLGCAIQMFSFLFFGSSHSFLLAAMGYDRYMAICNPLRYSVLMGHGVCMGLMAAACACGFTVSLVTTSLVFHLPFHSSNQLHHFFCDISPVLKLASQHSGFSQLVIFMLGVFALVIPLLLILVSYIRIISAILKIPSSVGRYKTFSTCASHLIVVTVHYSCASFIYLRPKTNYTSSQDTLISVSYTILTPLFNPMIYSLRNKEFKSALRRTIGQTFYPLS
Method in brief: as §1

[17] = biological target: T17, OR10P1 (Homo sapiens) (UniProt Q8NGE3)
T17 sequence (whole entry): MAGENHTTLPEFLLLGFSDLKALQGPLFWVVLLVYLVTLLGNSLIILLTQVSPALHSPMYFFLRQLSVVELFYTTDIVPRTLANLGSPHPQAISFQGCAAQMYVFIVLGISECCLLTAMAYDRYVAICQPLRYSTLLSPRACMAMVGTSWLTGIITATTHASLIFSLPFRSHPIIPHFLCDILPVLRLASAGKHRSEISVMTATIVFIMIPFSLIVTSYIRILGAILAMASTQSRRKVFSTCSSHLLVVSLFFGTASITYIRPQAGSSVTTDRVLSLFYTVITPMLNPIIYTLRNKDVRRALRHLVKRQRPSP
Method in brief: as §1

[18] = biological target: T18, OR10Q1 (Homo sapiens) (UniProt Q8NGQ4)
T18 sequence (whole entry): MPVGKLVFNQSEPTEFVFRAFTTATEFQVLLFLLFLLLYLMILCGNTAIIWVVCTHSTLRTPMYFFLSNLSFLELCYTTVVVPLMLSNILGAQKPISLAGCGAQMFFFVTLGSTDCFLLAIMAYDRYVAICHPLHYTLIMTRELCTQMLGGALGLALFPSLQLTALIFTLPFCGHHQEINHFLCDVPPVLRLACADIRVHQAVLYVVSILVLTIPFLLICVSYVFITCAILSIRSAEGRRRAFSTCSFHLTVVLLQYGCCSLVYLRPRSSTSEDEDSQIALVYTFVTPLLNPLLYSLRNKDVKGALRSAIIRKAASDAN
Method in brief: as §1

Measured: odorant receptor agonist call

CCC1OC(C)=C(O)C1=O (stereo not drawn)
inactive: all assays above
